Data: ChEMBL document CHEMBL2203145, “Synthesis and structure-activity relationships of tri-substituted thiazoles as RAGE antagonists for the treatment of Alzheimer's disease” (Bioorg Med Chem Lett, 2012)

What was measured:
[1] = molecular target: T1, Advanced glycosylation end product-specific receptor (Homo sapiens, UniProt Q15109); test: Antagonist activity at RAGE transfected in CHO cells assessed as inhibition of amyloid beta 42-induced NFkappaB activation at 1 uM after 18 hrs by luciferase reporter gene assay; type: functional, cell-based
Summary of the method: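 CHO-NF-κB-luciferase cells at 20,000 cells/well in Opti-MEM, incubated overnight, then treated with compound (1 µM) for 18 h at 37 °C with or without 5 µM Aβ42. Cells lysed in passive lysis buffer, lysate mixed with luciferase substrate, relative light units read on a luminometer.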

[2] = molecular target: T1, Advanced glycosylation end product-specific receptor; test: Antagonist activity at human biotinylated RAGE assessed as inhibition of amyloid beta binding after 60 mins by ELISA
Summary of the method: (§1)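 Biotinylated protein with Aβ in BSA-containing buffer incubated on a streptavidin-coated plate for 60 min at ambient temperature, then washed with TBS-T. Bound Aβ detected with HRP-conjugated 4G8 antibody (1:1000, TBS-T with 2.5% BSA) for 60 min at ambient temperature. Developed with TMB, stopped with sulfuric acid, absorbance read at 450 nm.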

[3] = molecular target: Advanced glycosylation end product-specific receptor (Mus musculus) (UniProt Q62151); test: Antagonist activity at RAGE overexpressed in mouse bEND.3 cells assessed as inhibition of FITC-amyloid beta 42 transport across blood-brain barrier at 10 uM by fluorescence assay; type: functional, cell-based
Summary of the method: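 RAGE-overexpressing bEND.3 cells grown 3–4 days to confluence on inserts to form a tight-junction barrier; TEER taken as resistance minus blank-insert resistance, times insert area. Aβ transport across the monolayer measured with compound at 10 µM; reported as % inhibition.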

[4] = molecular target: T1, Advanced glycosylation end product-specific receptor; test: Antagonist activity at human biotinylated RAGE assessed as inhibition of amyloid beta binding at 10 uM after 60 mins by ELISA; summary of the method: as §1

T1 sequence (Q15109 whole entry): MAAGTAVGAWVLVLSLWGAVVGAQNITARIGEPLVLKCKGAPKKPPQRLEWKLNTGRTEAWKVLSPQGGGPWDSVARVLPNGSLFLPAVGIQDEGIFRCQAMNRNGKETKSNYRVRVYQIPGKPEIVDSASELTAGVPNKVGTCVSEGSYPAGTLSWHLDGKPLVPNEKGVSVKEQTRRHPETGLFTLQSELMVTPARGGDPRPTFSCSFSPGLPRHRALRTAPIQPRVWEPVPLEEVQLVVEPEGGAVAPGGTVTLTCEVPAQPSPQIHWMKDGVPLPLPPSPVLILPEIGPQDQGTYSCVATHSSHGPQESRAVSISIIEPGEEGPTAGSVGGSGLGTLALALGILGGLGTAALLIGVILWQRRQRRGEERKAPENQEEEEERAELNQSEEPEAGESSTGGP
Advanced glycosylation end product-specific receptor (Mus musculus), sequence (Q62151 whole entry): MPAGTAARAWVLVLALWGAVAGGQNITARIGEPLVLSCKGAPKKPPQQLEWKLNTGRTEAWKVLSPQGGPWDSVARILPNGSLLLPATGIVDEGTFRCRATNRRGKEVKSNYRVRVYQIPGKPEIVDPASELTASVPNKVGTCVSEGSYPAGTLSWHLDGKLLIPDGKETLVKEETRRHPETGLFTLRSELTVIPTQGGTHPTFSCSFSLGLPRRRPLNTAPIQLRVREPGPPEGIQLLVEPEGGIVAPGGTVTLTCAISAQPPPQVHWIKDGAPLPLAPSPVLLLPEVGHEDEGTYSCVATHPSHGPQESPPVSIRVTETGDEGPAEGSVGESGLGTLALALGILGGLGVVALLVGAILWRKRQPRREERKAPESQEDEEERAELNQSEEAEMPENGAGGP

Row | inhibition [1] [%] | IC50 [2] [nM] | inhibition [3] [%] | inhibition [4] [%] | SMILES
1 |  | 1120 | 71.7 | 57 | CCCCc1sc(-c2ccc(Oc3ccc(Cl)cc3)cc2)nc1-c1ccc(OCCCN(CC)CC)cc1
2 |  |  |  | 49.6 | CCCCc1nc(-c2ccc(OCCCN(CC)CC)cc2)sc1-c1ccc(Oc2ccc(Cl)cc2)cc1
3 |  |  |  | 46.2 | CCCCc1sc(-c2ccc(OCCCN(C)C)cc2)nc1-c1ccc(Oc2ccc(Cl)cc2)cc1
4 |  | 1720 | 73.3 | 58.9 | CCCCc1sc(-c2ccc(OCCCN(CC)CC)cc2)nc1-c1ccc(Oc2ccc(Cl)cc2)cc1
5 | 10.3 | 2010 | 63.5 | 57.1 | CCCCc1nc(-c2ccc(Oc3ccc(Cl)cc3)cc2)sc1-c1ccc(OCCCN(CC)CC)cc1
6 |  | 5590 |  | 60.2 | CCCCc1sc(NC(=O)c2ccc(OCCCN(CC)CC)cc2)nc1-c1ccc(Oc2ccc(Cl)cc2)cc1
7 |  |  |  | 48.1 | CCCCc1sc(C(=O)Nc2ccc(OCCCN(CC)CC)cc2)nc1-c1ccc(Oc2ccc(Cl)cc2)cc1
8 |  | 550 |  | 60.9 | CCCCc1sc(Nc2ccc(OCCCN(CC)CC)cc2)nc1-c1ccc(Oc2ccc(Cl)cc2)cc1
9 |  |  |  | 47.7 | CCCCc1nc(-c2ccc(OCC3CCCN(CC)C3)cc2)sc1-c1ccc(Oc2ccc(Cl)cc2)cc1 (stereo unspecified)
10 | 4.9 | 1140 | 61.5 | 53.9 | CCCCc1nc(-c2ccc(Oc3ccc(Cl)cc3)cc2)sc1-c1ccc(OCC2CCCN(CC)C2)cc1 (stereo unspecified)
11 | 2.1 | 3180 | 66.6 | 51.8 | CCCCc1sc(-c2ccc(OCCN(C)C)cc2)nc1-c1ccc(Oc2ccc(Cl)cc2)cc1
12 | 11.3 | 1580 |  | 55.1 | CCCCc1sc(-c2ccc(OCCN(CC)CC)cc2)nc1-c1ccc(Oc2ccc(Cl)cc2)cc1
13 |  |  |  | 47.8 | CCCCc1sc(-c2ccc(OCCCN3CCCC3)cc2)nc1-c1ccc(Oc2ccc(Cl)cc2)cc1

Further lines, the compound ahead of its results:

Row | SMILES | inhibition [1] [%] | IC50 [2] [nM] | inhibition [3] [%] | inhibition [4] [%]
14 | CCCCc1sc(-c2ccc(OCCCN3CCN(C)CC3)cc2)nc1-c1ccc(Oc2ccc(Cl)cc2)cc1 | 3.1 | 1240 | 64.3 | 59.2
15 | CCCCc1sc(-c2ccc(Oc3ccc(Cl)cc3)cc2)nc1-c1ccc(OCC2CCCN(CC)C2)cc1 (stereo unspecified) |  | 1910 | 68.3 | 55.9
16 | CCCCc1sc(-c2ccc(Oc3ccc(Cl)cc3)cc2)nc1-c1ccc(O)cc1 |  |  |  | 0.2
17 | CCCCc1sc(-c2ccc(OCCN3CCN(C)CC3)cc2)nc1-c1ccc(Oc2ccc(Cl)cc2)cc1 | 17.2 | 1210 | 68.6 | 54.7
18 | CCCCc1sc(-c2ccc(OCC3CCCN(CC)C3)cc2)nc1-c1ccc(Oc2ccc(Cl)cc2)cc1 (stereo unspecified) | 3 | 660 | 77.5 | 58
19 | CCCCc1sc(-c2ccc(OCCCN3CCCCC3)cc2)nc1-c1ccc(Oc2ccc(Cl)cc2)cc1 | 11.7 | 1840 | 64.3 | 59.2
20 | CCCCc1sc(-c2ccc(OCCN3CCOCC3)cc2)nc1-c1ccc(Oc2ccc(Cl)cc2)cc1 |  |  |  | 22.9
21 | CCCCc1sc(-c2ccc(OCCCN3CCOCC3)cc2)nc1-c1ccc(Oc2ccc(Cl)cc2)cc1 |  |  |  | 40.6
22 | CCCCc1sc(-c2ccc(Oc3ccc(Cl)cc3)cc2)nc1-c1ccc(OCc2ccccc2)cc1 |  |  |  | 2.4
23 | CCCCc1sc(-c2ccc(OCCN3CCCC3)cc2)nc1-c1ccc(Oc2ccc(Cl)cc2)cc1 | 2.5 | 910 | 39.5 | 64.2
24 | CCCCc1sc(-c2ccc(OCCN3CCCCC3)cc2)nc1-c1ccc(Oc2ccc(Cl)cc2)cc1 | 13.5 | 1040 | 55.3 | 60.1
